Screening results as filed in PubChem BioAssay.
CHRM4 antagonist – human M4 muscarinic receptor antagonists, primary screen, CHO cells, Fluo-8 calcium fluorescence; Muscarinic acetylcholine receptor M4 (Homo sapiens), P08173; 360,000 compounds, 0.73% hits; AID 624125, 2012; inhibition, % at 3 µM; CHO-hM4 cells, ACh EC80;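 active means inhibition above its plate's cutoff, the mean inhibition of sample wells plus 3 SD, cut at about 27% in these data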
TAAR1 antag – human TAAR1 antagonists, primary screen, Fluo-8 calcium fluorescence, CHO RD-HGA16 cells | 360,000 compounds, 1.5% hits | inhibition, % at 3 µM | antagonist;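 active means inhibition above a per-plate cutoff, the mean inhibition of test compounds on that plate plus 3 SD, cut at about 49% in these data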
Target sequence (Q96RJ0 whole entry, looked up): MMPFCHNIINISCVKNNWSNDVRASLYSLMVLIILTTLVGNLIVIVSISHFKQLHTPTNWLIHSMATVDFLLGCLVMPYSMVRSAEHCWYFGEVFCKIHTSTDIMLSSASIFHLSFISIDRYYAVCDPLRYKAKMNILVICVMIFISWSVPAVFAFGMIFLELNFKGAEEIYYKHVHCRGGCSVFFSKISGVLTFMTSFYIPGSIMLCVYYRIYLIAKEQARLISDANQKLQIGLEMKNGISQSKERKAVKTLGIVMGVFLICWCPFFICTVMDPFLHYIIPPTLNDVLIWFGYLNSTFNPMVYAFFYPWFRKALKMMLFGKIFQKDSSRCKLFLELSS
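Test system: RD-HGA16 CHO cells with stable hTAAR1 and Gα16 / Probe or stimulus: EC80 β-phenethylamine stimulus / Times: seeding 17-24 h prior, 75-min 37 °C, 30-min RT dye loading / Detection: Fluo-8 calcium-sensitive fluorescence / Read-out basis: % inhibition scaled between DMSO and EC80 PEA controls / Repeats: singlicate, one well per test compound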
TAAR1 agonist – human TAAR1 agonists, primary screen, Fluo-8 calcium fluorescence, CHO RD-HGA16 cells; vehicle wells 0%, saturating PEA agonist 100%; Trace amine-associated receptor 1 (Homo sapiens), Q96RJ0; activation, % at 3 µM; 360,000 compounds, 0.99% hits;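 active means activation above the mean activation of all test compounds in the run plus 3 SD, cut at about 38% in these data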
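Assay system: CHO-derived RD-HGA16 cells with stable Gα16 and human TAAR1; timing: 17-24 h seeding, 75 min 37 °C dye, 30 min RT; read-out: % activation from peak over basal fluorescence ratio, DMSO-to-PEA scaled; measured by: kinetic Fluo-8 calcium fluorescence; benchmarks: low control DMSO, high control PEA (EC100); doses: 3 µM single concentration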
CHRM4 agonist – human M4 muscarinic receptor agonists, primary screen, CHO-K1 cells, Fluo-8 calcium fluorescence. 360,000 compounds, 0.14% hits. AID 624127, 2012. Muscarinic acetylcholine receptor M4 (Homo sapiens), P08173. activation, % at 3 µM. CHO-K1 hM4/Gqi5; vehicle 0%, full acetylcholine response 100%;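 active means activation above the run mean over all test wells plus 3 SD, cut at about 32% in these data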;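 further: peak over basal fluorescence ratio per well then scaled between controls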
M4 PAM – human M4 muscarinic receptor positive allosteric modulators, primary screen, CHO-K1 cells, Fluo-8 calcium fluorescence; Muscarinic acetylcholine receptor M4 (Homo sapiens), P08173; CHO-K1 hM4/Gqi5, ACh EC20; 0% = ACh EC20, 100% = maximal ACh; activation, % at 3 µM; 360,000 compounds, 0.4% hits;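 active means activation above its plate's cutoff, the mean activation of sample wells plus 3 SD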
nonsel antag count – nonselective antagonists in TAAR1 counter-screen cells, counter-screen for hTAAR1 antagonist project, cell-based, fluorescence, calcium; counterscreen cell line, antagonist mode; inhibition, % at 3 µM; shares compounds with TAAR1 antag; 2,400 compounds, 77% hits; AID 651780, 2012; in the data active means inhibition above about 22%;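 further: CHO-Ga16 host cells stimulated with ATP at an EC80 level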
TAAR1 antag conf – human TAAR1 antagonists, retest of hits, confirmation, cell-based, fluorescence | 2,400 compounds, 40% hits | shares compounds with TAAR1 antag | TAAR1-expressing cells, fluorescence antagonist read-out | inhibition, % at 3 µM; in the data active means inhibition above about 49%;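 further: CHO-Ga16 host cells challenged with agonist PEA near its EC80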
Ga16 nonsel ag – calcium activation in Ga16-expressing cells, counter-screen for TAAR1 antagonist project, cell-based, fluorescence | shares compounds with TAAR1 antag | 2,400 compounds, 18% hits | activation, % at 3 µM | agonist counterscreen; in the data active means activation above about 12%
TAAR1 ag count – TAAR1 activation by candidate antagonists – cell-based, fluorescence, counter-screen for TAAR1 antagonist project. shares compounds with TAAR1 antag. hTAAR1 cell line, agonist mode. activation, % at 3 µM. 2,400 compounds, 2% hits. AID 651955, 2012; in the data active means activation above about 37%;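 further: CHO cells stably expressing TAAR1 with calcium dye readout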
Large screens that a line does not name were inactive (follow-up assays come after a bar, where shown). Shown are actives, neighbours in structure and some others; about 3% of the full set was active somewhere.

C=C(C)C1CCC(C)=C1COC(=O)Nc1ccccc1 (stereo unspecified)	TAAR1 antag 53 | nonsel antag count inactive | TAAR1 antag conf inactive | Ga16 nonsel ag inactive | TAAR1 ag count inactive
CN(C)c1ccc(C(C(=O)NC2CCCCC2)N(Cc2ccco2)C(=O)c2snc(C(N)=O)c2N)cc1 (stereo unspecified)	TAAR1 antag 58 | nonsel antag count 31 | TAAR1 antag conf 53 | Ga16 nonsel ag inactive | TAAR1 ag count inactive
COC(=O)[C@]12C[C@H](CC(=O)NCCCCc3ccccc3)C(=O)N(Cc3ccc4c(c3)OCO4)C1=C[C@H](COCc1ccccc1)O[C@@H]2C	none (no result: CHRM4 antagonist, CHRM4 agonist, M4 PAM)
Cc1c(C)c2c(OCC(=O)NCc3ccco3)cc3c(c2oc1=O)CCC(C)(C)O3	none
Cc1ccc(-c2nc3ccccc3[nH]2)cc1NC(=S)NC(=O)c1ccccc1Br	TAAR1 antag 69.9 | nonsel antag count 35.8 | TAAR1 antag conf inactive | Ga16 nonsel ag inactive | TAAR1 ag count inactive
Nc1[nH]c(C(=O)c2ccccc2)c(-c2ccccc2[N+](=O)[O-])c1C(=O)NCCc1c[nH]c2ccccc12	none (no result: CHRM4 antagonist, CHRM4 agonist, M4 PAM)
CC(C)(C)n1nnnc1C(c1ccccc1)N1CCc2ccccc2C1 (stereo unspecified)	none (no result: TAAR1 antag, TAAR1 agonist)
CCN(C(=O)c1cnc(N2CCN(c3ncccn3)CC2)c2ccccc12)c1cccc(Cl)c1	TAAR1 antag 50 | nonsel antag count 27 | TAAR1 antag conf inactive | Ga16 nonsel ag inactive | TAAR1 ag count inactive
COc1ccc(C(O)(CCc2ccccc2)CCN2CCCCC2)cc1 (stereo unspecified)	none
O=C(CN1C(=O)COc2ccccc21)NCCN1CCOCC1	none
O=c1c2ccccc2sn1-c1ccc(S(=O)(=O)N2CCCCC2)cc1	none
O=C(Cc1csc(NC(=O)Nc2cccc(Cl)c2)n1)NCc1ccccn1	TAAR1 antag 65 | nonsel antag count 29 | TAAR1 antag conf inactive | Ga16 nonsel ag inactive | TAAR1 ag count inactive
Nc1nc2c(ncn2[C@@H]2O[C@H](C(=O)N[C@H](Cc3ccccc3)C(=O)O)[C@@H](O)[C@H]2O)c(=O)[nH]1	none (no result: CHRM4 antagonist, CHRM4 agonist, M4 PAM)
CCN(CC)CCn1c2c(c(SCC(=O)Nc3ccc(C(C)C)cc3)nc1=O)CCCC2	none
Nc1c(C(=O)OCC2CCCO2)c2nc3ccccc3nc2n1-c1ccc2c(c1)OCCO2 (stereo unspecified)	TAAR1 antag 52.5 (no result: CHRM4 antagonist, CHRM4 agonist, M4 PAM) | nonsel antag count 30.3 | TAAR1 antag conf inactive | Ga16 nonsel ag inactive | TAAR1 ag count inactive
CCC(CO)Oc1cc(NCc2cccc(OC)c2)c2ncn(C(C)C)c2c1 (stereo unspecified)	TAAR1 antag 106 | nonsel antag count inactive | TAAR1 antag conf inactive | Ga16 nonsel ag inactive | TAAR1 ag count inactive
N#CCc1ccccc1C(=O)OCC(=O)N(Cc1ccccc1)Cc1ccccc1	TAAR1 antag 64 | nonsel antag count 29 | TAAR1 antag conf 51 | Ga16 nonsel ag inactive | TAAR1 ag count inactive
CC(C)Oc1ccccc1/C=N/NC(=O)C1CC1	TAAR1 antag 104 | nonsel antag count inactive | TAAR1 antag conf inactive | Ga16 nonsel ag inactive | TAAR1 ag count inactive
C[C@H]1CN([C@@H](C)CO)C(=O)CCCn2nncc2CO[C@@H]1CN(C)S(=O)(=O)c1cccc(F)c1	none
CCCOC(=O)c1c(-c2ccc(OC)cc2)oc2ccc(-c3ccc(OC)nc3)cc12	none (no result: TAAR1 antag, TAAR1 agonist) | nonsel antag count inactive | Ga16 nonsel ag inactive
O=C(Nc1nc(-c2cc(F)ccc2F)cs1)c1cccc(N2C(=O)CCC2=O)c1	TAAR1 antag 75 | nonsel antag count 48 | TAAR1 antag conf 60 | Ga16 nonsel ag 22 | TAAR1 ag count inactive
C=CCNc1ccc2c(c1)OC[C@H](CC(C)C)NS2(=O)=O	none (no result: CHRM4 antagonist, CHRM4 agonist, M4 PAM)
COc1ccc(-c2oc3ccc(N4CCOCC4)cc3c2C#CCO)cc1	TAAR1 antag 58 | nonsel antag count 23 | TAAR1 antag conf inactive | Ga16 nonsel ag inactive | TAAR1 ag count inactive
COc1ccccc1NS(=O)(=O)c1cc(NC(=O)C(C)(C)C)ccc1N1CCOCC1	TAAR1 antag 72.4 | nonsel antag count 28.9 | TAAR1 antag conf 58.2 | Ga16 nonsel ag inactive | TAAR1 ag count inactive
N#C/C(=C\c1ccc(-c2ccc(C(=O)O)cc2)o1)C(=O)Nc1ccc(F)cc1	TAAR1 antag 70 | nonsel antag count 33 | TAAR1 antag conf inactive | Ga16 nonsel ag 17 | TAAR1 ag count inactive
CCCCC1NC(C(=O)O)CS1 (stereo unspecified)	none
Cc1cc(C)cc(Cn2cc(CN3CC(N4CCSCC4)CS3(=O)=O)nn2)c1 (stereo unspecified)	none
CCOC(=O)C1CCCN(c2c(C(=O)c3ccccc3)cnc3ccccc23)C1 (stereo unspecified)	TAAR1 antag 54 | nonsel antag count inactive | TAAR1 antag conf inactive | Ga16 nonsel ag inactive | TAAR1 ag count inactive
Cc1cccc(C(=O)Nc2ccc(C(=O)/C=C/c3cccnc3)cc2)c1	TAAR1 antag 60 | nonsel antag count 33 | TAAR1 antag conf 54 | Ga16 nonsel ag 13 | TAAR1 ag count inactive
c1ccc(CCNC2=NCCCS2)cc1	none
O=C(CNC(=O)c1nc[nH]c1C(=O)NCC(=O)OCc1ccccc1)OCc1ccccc1	TAAR1 antag 69.3 | nonsel antag count 36.6 | TAAR1 antag conf 56.4 | Ga16 nonsel ag inactive | TAAR1 ag count inactive
O=c1c2ccccc2oc2cc(C#CC3(O)CCCCC3)ccc12	none
Cc1cc(C)n(CCNC(=O)[C@@H](Cc2ccccc2)NC(=O)[C@H]2O[C@@H](n3ccc(=O)[nH]c3=O)[C@H](O)[C@@H]2O)n1	none (no result: CHRM4 antagonist, CHRM4 agonist, M4 PAM)
